Experimental data taken from ChEMBL document CHEMBL3351569, “Synthesis and antiproliferative activity of some new thieno[2,3-d]pyrimidin-4(3H)-ones containing 1,2,4-triazole and 1,3,4-thiadiazole moiety” (Eur J Med Chem, 2014).

Columns and labels:
[1] = system: HT-29; test: Cytotoxicity against human HT-29 cells assessed as reduction in cell viability after 24 hrs by MTS assay; assay type: functional, cell-based; conditions: HT-29, 24 h
Summary of the method: (§1)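 Compounds were dissolved in DMSO at 4 mg/ml (stock) and diluted 1:10, 1:100, 1:1000 and 1:10 000. Cells were incubated 24 h with compound, with untreated cells in unmodified medium as the control. MTS reagent was then added for 2 h at 37°C under 5% CO2/95% air, and absorbance was read at 490 nm. Viability is expressed as % of untreated control (100%) at each concentration, and IC50/EC50 were calculated from it.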

[2] = system: MDA-MB-231; test: Cytotoxicity against human MDA-MB-231 cells assessed as reduction in cell viability after 24 hrs by MTS assay; assay type: functional, cell-based; conditions: MDA-MB-231, 24 h; summary of the method: as §1
[3] = system: HeLa; test: Cytotoxicity against human HeLa cells assessed as reduction in cell viability after 24 hrs by MTS assay; assay type: functional, cell-based; summary of the method: as §1
[4] = system: HepG2; test: Cytotoxicity against human HepG2 cells assessed as reduction in cell viability after 24 hrs by MTS assay; assay type: functional, cell-based; conditions: HepG2, 24 h; summary of the method: as §1
[5] = Cytotoxicity against human LEP-3 cells assessed as reduction in cell viability after 24 hrs by MTS assay; assay type: cell-based; conditions: LEP-3, 24 h; summary of the method: as §1
[6] = system: HT-29; test: Antiproliferative activity against human HT-29 cells by CellTiter-96 non-radioactive assay; assay type: functional, cell-based; summary of the method: as §1
[7] = system: MDA-MB-231; test: Antiproliferative activity against human MDA-MB-231 cells by CellTiter-96 non-radioactive assay; assay type: functional, cell-based; summary of the method: as §1
[8] = Antiproliferative activity against human LEP-3 cells by CellTiter-96 non-radioactive assay; assay type: cell-based; summary of the method: as §1
[9] = system: HepG2; test: Antiproliferative activity against human HepG2 cells by CellTiter-96 non-radioactive assay; assay type: functional, cell-based; summary of the method: as §1
[10] = system: HeLa; test: Antiproliferative activity against human HeLa cells by CellTiter-96 non-radioactive assay; assay type: functional, cell-based; summary of the method: as §1

SMILES | EC50 [6] [µM] | EC50 [7] [µM] | EC50 [9] [µM] | EC50 [10] [µM] | IC50 [1] [µM] | IC50 [2] [µM] | IC50 [3] [µM] | IC50 [4] [µM] | IC50 [5] [µM] | EC50 [8] [µM]
CCOC(=O)c1sc2nc(CC(=O)NNC(=S)Nc3ccccc3)[nH]c(=O)c2c1C |  |  |  |  | 0.00156 | 1.21 | 9.3 | 1.47 | 1500 | 
O=c1[nH]c(Cc2nnc(S)n2-c2ccccc2)nc2sc3c(c12)CCCC3 | 1.8 | 1.2 |  |  |  |  | 0.00095 | 1800 |  | 0.46
NNC(=O)Cc1nc2sc3c(c2c(=O)[nH]1)CCCC3 | 2.12 | 1.54 | 2.18 | 2.52 |  |  |  |  |  | 2.21
O=c1[nH]c(Cc2nnc(Nc3ccccc3)s2)nc2sc3c(c12)CCCC3 |  |  |  |  | 0.13 | 0.0374 | 1.85 | 1.23 | 3.17 | 
CCNc1nnc(Cc2nc3sc4c(c3c(=O)[nH]2)CCCC4)s1 |  |  |  |  | 0.097 | 1.26 | 3.8 | 0.21 | 0.44 | 
CCn1c(S)nnc1Cc1nc2sc3c(c2c(=O)[nH]1)CCCC3 | 2.43 | 0.13 | 2.08 |  |  |  | 1.69 |  |  | 1.14

Second part, led by results:

EC50 [6] [µM] | EC50 [7] [µM] | EC50 [9] [µM] | EC50 [10] [µM] | SMILES | IC50 [1] [µM] | IC50 [2] [µM] | IC50 [3] [µM] | IC50 [4] [µM] | IC50 [5] [µM] | EC50 [8] [µM]
0.42 |  | 1.26 |  | CCNc1nnc(Cc2nc3sc(C(=O)OCC)c(C)c3c(=O)[nH]2)s1 |  | 0.0012 | 3.31 |  |  | 0.31
0.04 | 1.8 | 1.02 | 0.032 | CCNC(=S)NNC(=O)Cc1nc2sc3c(c2c(=O)[nH]1)CCCC3 |  |  |  |  |  | 0.12
0.86 | 0.3 |  | 0.12 | Cc1c(C(=O)O)sc2nc(Cc3nnc(S)n3-c3ccccc3)[nH]c(=O)c12 |  |  |  | 0.29 |  | 1.21
1.5 | 0.0018 |  |  | CCOC(=O)c1sc2nc(Cc3nnc(Nc4ccccc4)s3)[nH]c(=O)c2c1C |  |  | 2.3 | 0.88 |  | 0.26
0.089 |  | 0.19 |  | CCNC(=S)NNC(=O)Cc1nc2sc(C(=O)OCC)c(C)c2c(=O)[nH]1 |  | 0.0391 | 1.7 |  |  | 0.025
0.91 | 1.16 | 1.4 | 2.34 | CCn1c(S)nnc1Cc1nc2sc(C(=O)O)c(C)c2c(=O)[nH]1 |  |  |  |  |  | 1.4
